Laboratory results published in ChEMBL document CHEMBL1629439, “High-throughput identification of antibacterials against methicillin-resistant Staphylococcus aureus (MRSA) and the transglycosylase” (Bioorg Med Chem, 2010).
In brackets after ≈: the same amount, converted by molar mass.

What was measured:
Pseudomonas aeruginosa = assay: Antimicrobial activity against Pseudomonas aeruginosa ATCC 25619 after 18 to 24 hrs by alamar blue assay; format: functional; conditions: Pseudomonas aeruginosa, ATCC 25619; read-out: MIC
In short: (§1)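 Broth microdilution per NCCLS in Mueller-Hinton broth, 8-point twofold dilutions, 384-well format. Exponential-phase cells at 5 × 10^5 cells/ml incubated with compound 18–24 h at 37 °C, then 20% Alamar blue added and fluorescence read. MIC90 taken as the lowest concentration preventing at least 90% bacterial growth.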

Staphylococcus aureus [1] = assay: Antimicrobial activity against oxacillin- and methicillin-resistant Staphylococcus aureus isolate Sa-OXA-R2 after 18 to 24 hrs by alamar blue assay; format: functional
In short: (§2)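 Broth microdilution per NCCLS standard, Mueller-Hinton broth, 8-point twofold dilutions; exponentially growing cells at 5 10^5 cells/ml with compound, 18–24 h at 37 C; 20% Alamar blue added, fluorescence read; MIC90 taken as lowest concentration preventing at least 90% growth.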

Bacillus subtilis = assay: Antimicrobial activity against Bacillus subtilis ATCC 23857 after 18 to 24 hrs by alamar blue assay; format: functional; in short: as §1
Escherichia coli = assay: Antimicrobial activity against Escherichia coli ATCC […] after 18 to 24 hrs by alamar blue assay; format: functional; conditions: Escherichia coli; read-out: MIC; in short: as §1
[2] = test system: Stenotrophomonas maltophilia; assay: Antimicrobial activity against Stenotrophomonas maltophilia ATCC 13637 after 18 to 24 hrs by alamar blue assay; format: functional; conditions: Stenotrophomonas maltophilia, ATCC 13637; read-out: MIC; in short: as §1
Staphylococcus aureus [3] = assay: Antimicrobial activity against Staphylococcus aureus ATCC 29213 after 18 to 24 hrs by alamar blue assay
Serratia marcescens = assay: Antimicrobial activity against Serratia marcescens ATCC 14756 after 18 to 24 hrs by alamar blue assay; format: functional; conditions: Serratia marcescens, ATCC 14756; read-out: MIC; in short: as §1
Staphylococcus aureus [4] = assay: Antimicrobial activity against methicillin-resistant Staphylococcus aureus isolate NTUH4722 after 18 to 24 hrs by alamar blue assay; format: functional; in short: as §2
Staphylococcus aureus [5] = assay: Antimicrobial activity against methicillin-resistant Staphylococcus aureus ATCC 33592 after 18 to 24 hrs by alamar blue assay; format: functional; conditions: Staphylococcus aureus, ATCC 33592; read-out: MIC; in short: as §2
Acinetobacter baumannii = assay: Antimicrobial activity against Acinetobacter baumannii ATCC 49139 after 18 to 24 hrs by alamar blue assay; format: functional; conditions: Acinetobacter baumannii, ATCC 49139; read-out: MIC; in short: as §1
[6] = Inhibition of transglycosylase assessed as inhibition of NBD- labelled lipid II polymerization
In short: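 100 µM NBD-labelled lipid II incubated 30 min with full-length PBP (EC, SA or Mtb) and 10 ng/µl N-acetylmuramidase in 50 mM Tris-HCl pH 8.0, 10 mM MgCl2, 0.1% Triton X-100, 10% DMSO, 15% MeOH. Supernatant run on anion-exchange HPLC with 20 mM–0.5 M ammonium acetate gradient. Inhibition calculated from substrate peak-area percentage. IC50 determined. S. aureus strains share one SA enzyme.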

[7] = test system: Mycolicibacterium smegmatis; assay: Antimicrobial activity against Mycobacterium smegmatis BCRC 11565 after 18 to 24 hrs by alamar blue assay; format: functional; conditions: Mycolicibacterium smegmatis, BCRC 11565; read-out: MIC; in short: as §1

Row | Compound | MIC (Pseudomonas aeruginosa) [µg/mL] | MIC (Staphylococcus aureus [1]) [µg/mL] | MIC (Bacillus subtilis) [µg/mL] | MIC (Escherichia coli) [µg/mL] | MIC [2] [µg/mL] | MIC (Staphylococcus aureus [3]) [µg/mL] | MIC (Serratia marcescens) [µg/mL] | MIC (Staphylococcus aureus [4]) [µg/mL] | MIC (Staphylococcus aureus [5]) [µg/mL] | MIC (Acinetobacter baumannii) [µg/mL] | IC90 [6] [µM] | MIC [7] [µg/mL]
1 | O=C(Nc1ccc(Oc2ccc3ccccc3c2Cl)c(Cl)c1)c1cc(Br)cc(Br)c1O | 16 (≈ 27.5 µM) | ≤ 0.03 | < 0.03 | 8 (≈ 13.7 µM) | 16 (≈ 27.5 µM) | ≤ 2 | 16 (≈ 27.5 µM) | ≤ 0.03 | ≤ 2 | 16 (≈ 27.5 µM) | 100 | 0.5 (≈ 0.859 µM)
2 | O=C(Nc1cc(S(=O)(=O)c2ccc(Cl)cc2)ccc1Cl)c1cc(I)cc(I)c1O | 16 (≈ 23.7 µM) | ≤ 0.03 | < 0.03 | 8 (≈ 11.9 µM) | 16 (≈ 23.7 µM) | 8 (≈ 11.9 µM) | 16 (≈ 23.7 µM) | ≤ 0.03 | 8 (≈ 11.9 µM) | 16 (≈ 23.7 µM) | 100 | 0.5 (≈ 0.742 µM)
3 | Cc1c(CC(=O)N2CCC[C@H]2C(=O)O)c(=O)oc2c(C)c3occ(-c4ccc(F)cc4)c3cc12 | > 256 | 0.6 (≈ 1.29 µM) | > 64 | > 256 | > 256 | 0.6 (≈ 1.29 µM) | > 256 | 0.6 (≈ 1.29 µM) | 1.25 (≈ 2.7 µM) | > 256 | – | 1 (≈ 2.16 µM)
4 | O=C1c2cc([N+](=O)[O-])cc3cc([N+](=O)[O-])cc(c23)C(=O)N1c1ccc(O)cc1 | > 256 | 0.3 (≈ 0.791 µM) | 4 (≈ 10.5 µM) | > 256 | > 256 | 2.5 (≈ 6.59 µM) | > 256 | 2.5 (≈ 6.59 µM) | 2.5 (≈ 6.59 µM) | > 256 | – | 4 (≈ 10.5 µM)
5 | O=C(Nc1nnc(-c2ccc(Cl)cc2)o1)c1ccc(C(F)(F)F)cc1 | > 256 | 1.5 (≈ 4.08 µM) | 0.5 (≈ 1.36 µM) | > 256 | > 256 | 3 (≈ 8.16 µM) | > 256 | 1.5 (≈ 4.08 µM) | 1.5 (≈ 4.08 µM) | > 256 | – | 0.5 (≈ 1.36 µM)
6 | CCCC(NC(=O)Cc1c(C)c2cc3c(-c4ccc(Cl)cc4)coc3c(C)c2oc1=O)C(=O)O (stereo not drawn) | > 256 | 1.25 (≈ 2.59 µM) | > 64 | > 256 | > 256 | 1.25 (≈ 2.59 µM) | > 256 | 2.5 (≈ 5.19 µM) | 2.5 (≈ 5.19 µM) | > 256 | – | 1 (≈ 2.07 µM)
7 | Cc1ccc(NS(=O)(=O)c2ccc3c(c2)NCC(C)C(=O)S3)c(C)c1 (stereo not drawn) | > 256 | > 64 | < 0.03 | > 256 | > 256 | 2 (≈ 5.31 µM) | > 256 | 16 (≈ 42.5 µM) | 2 (≈ 5.31 µM) | > 256 | – | > 64
8 | O=C(Nc1cccc(-c2nc3ncccc3o2)c1)c1ccc([N+](=O)[O-])o1 | 128 (≈ 365 µM) | 2 (≈ 5.71 µM) | 0.06 (≈ 0.171 µM) | 256 (≈ 731 µM) | 32 (≈ 91.4 µM) | 4 (≈ 11.4 µM) | 32 (≈ 91.4 µM) | 2 (≈ 5.71 µM) | 4 (≈ 11.4 µM) | 12 (≈ 34.3 µM) | – | 0.5 (≈ 1.43 µM)
9 | O=C1c2ccc([N+](=O)[O-])c3c([N+](=O)[O-])ccc(c23)C(=O)N1c1ccccc1 | > 256 | 1.25 (≈ 3.44 µM) | 4 (≈ 11 µM) | > 256 | > 256 | 2.5 (≈ 6.88 µM) | > 256 | 1.25 (≈ 3.44 µM) | 2.5 (≈ 6.88 µM) | > 256 | – | 4 (≈ 11 µM)
10 | COc1ccccc1N1C(=O)c2cc([N+](=O)[O-])cc3cc([N+](=O)[O-])cc(c23)C1=O | > 256 | 0.3 (≈ 0.763 µM) | 4 (≈ 10.2 µM) | > 256 | > 256 | 1.25 (≈ 3.18 µM) | > 256 | 2.5 (≈ 6.36 µM) | 2.5 (≈ 6.36 µM) | > 256 | – | 4 (≈ 10.2 µM)
11 | CCc1cc(O)nc(N2NC(C)=CC2NC(=O)c2ccccc2Cl)n1 (stereo not drawn) | > 256 | 1.2 (≈ 3.34 µM) | 0.25 (≈ 0.695 µM) | > 256 | > 256 | 1.2 (≈ 3.34 µM) | > 256 | 1.2 (≈ 3.34 µM) | 1.2 (≈ 3.34 µM) | > 256 | – | 0.25 (≈ 0.695 µM)
12 | O=C(Nc1ccc(Cl)cc1)c1cc(Br)ccc1NS(=O)(=O)c1ccc(Cl)cc1 | > 256 | 0.5 (≈ 1 µM) | < 0.03 | > 256 | > 256 | 0.25 (≈ 0.5 µM) | > 256 | 0.25 (≈ 0.5 µM) | 0.25 (≈ 0.5 µM) | > 256 | – | > 64
13 | CCc1ccccc1NS(=O)(=O)c1ccc2c(c1)NCC(C)C(=O)S2 (stereo not drawn) | > 256 | > 64 | < 0.03 | > 256 | > 256 | 2 (≈ 5.31 µM) | > 256 | 4 (≈ 10.6 µM) | 2 (≈ 5.31 µM) | > 256 | – | > 64
14 | NC(=O)c1oc2ccccc2c1NC(=O)c1ccc([N+](=O)[O-])o1 | 128 (≈ 406 µM) | 2 (≈ 6.34 µM) | 0.06 (≈ 0.19 µM) | 256 (≈ 812 µM) | 32 (≈ 102 µM) | 2 (≈ 6.34 µM) | 32 (≈ 102 µM) | 0.5 (≈ 1.59 µM) | 0.5 (≈ 1.59 µM) | 12 (≈ 38.1 µM) | – | 0.5 (≈ 1.59 µM)
15 | O=C(Nc1nnc(-c2cccc(Br)c2)o1)c1ccc(F)cc1 | > 256 | 1.5 (≈ 4.14 µM) | 0.5 (≈ 1.38 µM) | > 256 | > 256 | 3 (≈ 8.28 µM) | > 256 | 1.5 (≈ 4.14 µM) | 1.5 (≈ 4.14 µM) | > 256 | – | 0.5 (≈ 1.38 µM)
16 | O=C(CCN1C(=O)c2cccc3cccc(c23)C1=O)N1CCN(C/C=C/c2ccccc2)CC1 | > 256 | 0.25 (≈ 0.551 µM) | 4 (≈ 8.82 µM) | > 256 | > 256 | 0.5 (≈ 1.1 µM) | > 256 | 4 (≈ 8.82 µM) | 1 (≈ 2.2 µM) | > 256 | – | 4 (≈ 8.82 µM)
